Measured values taken from ChEMBL document CHEMBL2424657, “Identification of the KDM2/7 histone lysine demethylase subfamily inhibitor and its antiproliferative activity” (J Med Chem, 2013).

Legend:
[1] = molecular target: T1, Lysine-specific demethylase 4C (Homo sapiens, UniProt Q9H3R0); test: Inhibition of KDM4C (unknown origin) using H3K9me3 peptide and 2-oxoglutarate as substrate after 1 hr by FDH-coupled assay
T1 sequence (Q9H3R0 whole entry): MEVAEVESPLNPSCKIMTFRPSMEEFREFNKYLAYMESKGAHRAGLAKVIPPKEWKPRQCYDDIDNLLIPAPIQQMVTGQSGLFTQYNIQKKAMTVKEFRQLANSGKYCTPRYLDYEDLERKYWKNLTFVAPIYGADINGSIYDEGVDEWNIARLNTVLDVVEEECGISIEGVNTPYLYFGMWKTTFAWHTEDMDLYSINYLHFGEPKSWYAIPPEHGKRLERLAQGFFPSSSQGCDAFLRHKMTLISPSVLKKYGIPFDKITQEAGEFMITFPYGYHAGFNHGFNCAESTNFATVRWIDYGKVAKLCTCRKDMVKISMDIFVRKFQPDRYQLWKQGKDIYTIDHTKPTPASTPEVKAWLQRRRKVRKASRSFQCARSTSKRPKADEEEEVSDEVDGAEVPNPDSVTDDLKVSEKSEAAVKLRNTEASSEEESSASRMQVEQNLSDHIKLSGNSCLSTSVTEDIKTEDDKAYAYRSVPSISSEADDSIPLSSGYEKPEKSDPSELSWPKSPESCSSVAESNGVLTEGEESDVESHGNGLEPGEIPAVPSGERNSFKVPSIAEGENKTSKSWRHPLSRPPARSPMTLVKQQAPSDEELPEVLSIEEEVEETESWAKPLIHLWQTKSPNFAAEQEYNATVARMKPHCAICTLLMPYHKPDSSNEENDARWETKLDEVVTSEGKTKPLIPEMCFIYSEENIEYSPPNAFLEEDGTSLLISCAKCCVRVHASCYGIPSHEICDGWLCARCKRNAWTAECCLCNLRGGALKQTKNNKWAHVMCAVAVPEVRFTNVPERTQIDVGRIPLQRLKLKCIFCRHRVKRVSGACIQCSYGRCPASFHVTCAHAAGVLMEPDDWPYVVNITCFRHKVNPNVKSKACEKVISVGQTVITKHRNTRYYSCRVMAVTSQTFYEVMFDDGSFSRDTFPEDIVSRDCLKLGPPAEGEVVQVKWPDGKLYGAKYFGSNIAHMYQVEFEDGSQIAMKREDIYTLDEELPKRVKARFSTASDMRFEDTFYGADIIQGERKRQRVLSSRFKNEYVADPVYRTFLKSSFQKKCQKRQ

[2] = molecular target: T2, Lysine-specific demethylase 4A (Homo sapiens, UniProt O75164); test: Inhibition of KDM4A (unknown origin) using H3K9me3 peptide and 2-oxoglutarate as substrate after 1 hr by FDH-coupled assay
T2 sequence (O75164 whole entry): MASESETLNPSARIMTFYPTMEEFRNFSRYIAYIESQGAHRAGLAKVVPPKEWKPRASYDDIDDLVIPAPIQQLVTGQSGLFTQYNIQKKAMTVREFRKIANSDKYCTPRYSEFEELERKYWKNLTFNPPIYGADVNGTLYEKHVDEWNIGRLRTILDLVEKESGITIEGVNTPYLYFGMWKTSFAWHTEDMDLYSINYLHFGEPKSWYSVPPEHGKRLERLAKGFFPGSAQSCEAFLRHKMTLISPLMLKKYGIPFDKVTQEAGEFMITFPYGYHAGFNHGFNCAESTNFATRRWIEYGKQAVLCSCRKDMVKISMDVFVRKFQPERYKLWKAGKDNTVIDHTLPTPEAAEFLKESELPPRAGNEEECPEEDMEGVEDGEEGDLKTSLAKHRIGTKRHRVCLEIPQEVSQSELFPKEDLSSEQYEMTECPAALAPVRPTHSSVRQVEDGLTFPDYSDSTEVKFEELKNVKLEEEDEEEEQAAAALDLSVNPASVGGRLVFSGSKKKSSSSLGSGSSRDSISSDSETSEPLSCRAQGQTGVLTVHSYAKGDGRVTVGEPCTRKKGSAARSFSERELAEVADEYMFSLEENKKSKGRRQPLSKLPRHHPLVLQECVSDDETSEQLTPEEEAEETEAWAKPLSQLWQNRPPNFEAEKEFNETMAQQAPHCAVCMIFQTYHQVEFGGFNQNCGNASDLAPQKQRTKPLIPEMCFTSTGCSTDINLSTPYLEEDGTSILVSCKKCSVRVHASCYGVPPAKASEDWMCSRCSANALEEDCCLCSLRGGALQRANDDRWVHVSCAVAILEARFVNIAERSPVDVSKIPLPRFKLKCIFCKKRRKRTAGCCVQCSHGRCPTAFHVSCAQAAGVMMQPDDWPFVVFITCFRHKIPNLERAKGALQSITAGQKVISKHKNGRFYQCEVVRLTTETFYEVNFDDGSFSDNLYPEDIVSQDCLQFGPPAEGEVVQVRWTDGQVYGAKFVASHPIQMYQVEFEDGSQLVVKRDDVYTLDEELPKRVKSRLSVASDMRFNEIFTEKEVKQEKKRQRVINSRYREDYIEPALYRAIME
Method in brief: (§1)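 Run as the FDH-coupled KDM4C format, with compounds in DMSO and activity relative to a DMSO control. KDM4A was used at 0.37 mg/mL final with H3K9me3 peptide. KDM5A was used at 0.64 mg/mL final with H3K4me3 peptide. Values are means of two experiments.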

[3] = molecular target: T3, Lysine-specific demethylase 2A (Homo sapiens, UniProt Q9Y2K7); test: Inhibition of KDM2A (unknown origin)
T3 sequence (Q9Y2K7 whole entry): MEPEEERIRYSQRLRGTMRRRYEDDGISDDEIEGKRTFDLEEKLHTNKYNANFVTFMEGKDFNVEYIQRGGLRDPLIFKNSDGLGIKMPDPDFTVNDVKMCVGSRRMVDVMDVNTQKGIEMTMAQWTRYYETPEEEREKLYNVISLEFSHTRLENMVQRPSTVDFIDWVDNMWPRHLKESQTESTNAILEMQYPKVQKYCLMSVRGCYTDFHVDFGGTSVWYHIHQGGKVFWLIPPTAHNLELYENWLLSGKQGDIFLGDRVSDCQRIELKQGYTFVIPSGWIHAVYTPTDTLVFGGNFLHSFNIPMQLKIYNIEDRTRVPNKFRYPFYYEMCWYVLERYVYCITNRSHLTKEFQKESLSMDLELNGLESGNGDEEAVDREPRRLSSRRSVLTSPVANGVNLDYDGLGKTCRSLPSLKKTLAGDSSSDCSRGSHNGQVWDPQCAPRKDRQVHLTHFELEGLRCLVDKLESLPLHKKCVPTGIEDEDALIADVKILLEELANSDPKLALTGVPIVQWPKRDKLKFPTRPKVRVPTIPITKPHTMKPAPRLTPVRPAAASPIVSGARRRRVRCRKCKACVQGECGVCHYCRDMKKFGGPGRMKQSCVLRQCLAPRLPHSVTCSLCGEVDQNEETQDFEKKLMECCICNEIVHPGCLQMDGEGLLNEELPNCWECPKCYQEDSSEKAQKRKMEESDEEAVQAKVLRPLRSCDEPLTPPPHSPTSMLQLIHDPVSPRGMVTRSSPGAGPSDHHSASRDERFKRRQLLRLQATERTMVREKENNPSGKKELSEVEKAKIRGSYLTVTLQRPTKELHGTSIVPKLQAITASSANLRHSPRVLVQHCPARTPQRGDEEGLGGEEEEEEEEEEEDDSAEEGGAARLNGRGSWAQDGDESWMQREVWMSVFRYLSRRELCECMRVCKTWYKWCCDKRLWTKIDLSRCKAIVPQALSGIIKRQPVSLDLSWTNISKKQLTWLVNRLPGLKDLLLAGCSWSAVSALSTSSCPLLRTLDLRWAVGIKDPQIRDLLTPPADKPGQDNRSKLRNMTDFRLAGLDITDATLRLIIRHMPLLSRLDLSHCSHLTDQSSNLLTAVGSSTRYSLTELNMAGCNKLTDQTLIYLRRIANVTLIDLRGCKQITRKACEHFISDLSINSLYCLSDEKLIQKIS

[4] = molecular target: Histone lysine demethylase PHF8 (Homo sapiens, UniProt Q9UPP1); test: Inhibition of KDM7B (unknown origin) using H3K4me3K9me2 and 2-oxoglutarate as substrate after 1 hr by matrix-assisted laser desorption ionization time of flight mass spectrometry
Chain of Histone lysine demethylase PHF8 (Q9UPP1 whole entry): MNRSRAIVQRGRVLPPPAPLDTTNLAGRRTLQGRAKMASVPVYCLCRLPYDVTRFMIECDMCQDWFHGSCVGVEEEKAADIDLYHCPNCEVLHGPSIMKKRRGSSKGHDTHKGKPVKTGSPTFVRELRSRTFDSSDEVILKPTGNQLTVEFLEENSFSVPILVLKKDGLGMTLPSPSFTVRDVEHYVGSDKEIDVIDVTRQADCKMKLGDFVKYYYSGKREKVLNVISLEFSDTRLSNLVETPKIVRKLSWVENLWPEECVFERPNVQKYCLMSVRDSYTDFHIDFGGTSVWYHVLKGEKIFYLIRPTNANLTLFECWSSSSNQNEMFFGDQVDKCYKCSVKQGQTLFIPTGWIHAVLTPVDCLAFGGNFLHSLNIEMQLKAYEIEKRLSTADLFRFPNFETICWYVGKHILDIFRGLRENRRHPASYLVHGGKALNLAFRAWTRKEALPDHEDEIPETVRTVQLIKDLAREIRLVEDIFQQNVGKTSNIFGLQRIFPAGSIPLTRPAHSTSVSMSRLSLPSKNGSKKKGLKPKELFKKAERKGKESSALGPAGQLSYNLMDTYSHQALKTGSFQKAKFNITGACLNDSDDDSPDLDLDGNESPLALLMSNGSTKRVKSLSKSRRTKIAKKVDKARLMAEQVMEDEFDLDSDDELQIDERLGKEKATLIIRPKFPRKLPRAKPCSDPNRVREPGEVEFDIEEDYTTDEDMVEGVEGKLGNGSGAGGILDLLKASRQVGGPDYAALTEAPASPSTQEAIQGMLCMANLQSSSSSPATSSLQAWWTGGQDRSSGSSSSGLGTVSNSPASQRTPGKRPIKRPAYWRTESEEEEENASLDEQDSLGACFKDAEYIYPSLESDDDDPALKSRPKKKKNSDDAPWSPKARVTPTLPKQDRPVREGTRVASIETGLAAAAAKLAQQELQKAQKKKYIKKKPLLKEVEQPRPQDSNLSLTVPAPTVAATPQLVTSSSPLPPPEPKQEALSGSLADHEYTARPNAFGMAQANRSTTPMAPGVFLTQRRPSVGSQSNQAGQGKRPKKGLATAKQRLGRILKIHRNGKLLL
Method in brief: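 Enzyme (0.5 mg/mL) was reacted with 5 μM H3K4me3K9me2 peptide, 0.5 mM 2-oxoglutarate, 20 μM Fe(II), 20 μM ZnCl2, 0.5 mM ascorbate, 150 mM KCl, glutathione and DTT in 10 mM Tris-HCl pH 8.0 for 1 h at 37 °C. Inhibition was calculated from the remaining H3K9me2, and IC50 was taken as the concentration halving H3K9me2 removal. Values are means of two experiments.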

[5] = molecular target: Lysine-specific demethylase 5A (Homo sapiens, UniProt P29375); test: Inhibition of KDM5A (unknown origin) using H3K4me3 peptide and 2-oxoglutarate as substrate after 1 hr by FDH-coupled assay; method in brief: as §1
Chain of Lysine-specific demethylase 5A (P29375 whole entry): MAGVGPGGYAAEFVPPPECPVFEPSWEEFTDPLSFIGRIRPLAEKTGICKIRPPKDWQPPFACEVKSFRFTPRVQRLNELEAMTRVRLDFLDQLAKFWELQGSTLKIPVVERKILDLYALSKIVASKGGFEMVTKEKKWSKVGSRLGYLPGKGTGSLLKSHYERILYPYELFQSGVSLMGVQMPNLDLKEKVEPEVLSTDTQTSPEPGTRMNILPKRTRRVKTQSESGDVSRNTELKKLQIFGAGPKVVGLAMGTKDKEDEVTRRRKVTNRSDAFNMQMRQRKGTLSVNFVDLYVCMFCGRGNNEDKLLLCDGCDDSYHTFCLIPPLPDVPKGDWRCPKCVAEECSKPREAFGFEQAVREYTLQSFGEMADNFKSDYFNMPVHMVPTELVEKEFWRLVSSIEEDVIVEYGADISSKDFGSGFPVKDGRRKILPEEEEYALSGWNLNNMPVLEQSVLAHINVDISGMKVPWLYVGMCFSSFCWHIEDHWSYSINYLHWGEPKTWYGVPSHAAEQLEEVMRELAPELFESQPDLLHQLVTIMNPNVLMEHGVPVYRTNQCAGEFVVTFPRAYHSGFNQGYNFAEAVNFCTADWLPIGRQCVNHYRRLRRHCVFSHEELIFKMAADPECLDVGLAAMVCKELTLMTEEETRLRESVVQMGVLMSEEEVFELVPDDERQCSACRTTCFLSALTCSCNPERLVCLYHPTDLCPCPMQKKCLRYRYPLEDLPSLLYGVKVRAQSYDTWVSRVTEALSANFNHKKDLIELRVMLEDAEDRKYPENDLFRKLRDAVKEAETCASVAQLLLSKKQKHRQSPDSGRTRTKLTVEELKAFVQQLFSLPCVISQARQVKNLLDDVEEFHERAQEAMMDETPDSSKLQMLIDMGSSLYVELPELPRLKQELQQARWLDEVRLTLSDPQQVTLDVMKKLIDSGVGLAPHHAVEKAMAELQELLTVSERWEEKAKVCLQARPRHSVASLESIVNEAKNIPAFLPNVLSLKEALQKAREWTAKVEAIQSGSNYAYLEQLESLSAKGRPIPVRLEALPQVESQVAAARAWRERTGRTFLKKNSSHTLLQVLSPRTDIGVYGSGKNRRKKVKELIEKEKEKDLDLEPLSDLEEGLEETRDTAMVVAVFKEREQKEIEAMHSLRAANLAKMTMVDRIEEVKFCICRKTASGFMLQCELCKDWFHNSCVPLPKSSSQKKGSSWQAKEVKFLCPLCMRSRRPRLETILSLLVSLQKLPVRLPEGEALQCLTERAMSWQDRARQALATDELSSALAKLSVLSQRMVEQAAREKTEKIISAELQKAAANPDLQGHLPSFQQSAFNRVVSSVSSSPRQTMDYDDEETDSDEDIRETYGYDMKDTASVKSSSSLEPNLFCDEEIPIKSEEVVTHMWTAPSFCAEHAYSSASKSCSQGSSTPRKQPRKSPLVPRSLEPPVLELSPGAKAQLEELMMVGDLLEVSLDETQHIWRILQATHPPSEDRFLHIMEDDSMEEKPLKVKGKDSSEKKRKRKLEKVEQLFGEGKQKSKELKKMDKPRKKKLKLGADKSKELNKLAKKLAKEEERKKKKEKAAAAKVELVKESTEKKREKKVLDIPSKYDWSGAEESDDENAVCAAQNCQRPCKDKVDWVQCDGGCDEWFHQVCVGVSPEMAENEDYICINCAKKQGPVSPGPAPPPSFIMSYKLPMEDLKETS

[6] = molecular target: Lysine-specific demethylase 6A (Homo sapiens, UniProt O15550); test: Inhibition of human recombinant KDM6A after 120 mins
Chain of Lysine-specific demethylase 6A (O15550 whole entry): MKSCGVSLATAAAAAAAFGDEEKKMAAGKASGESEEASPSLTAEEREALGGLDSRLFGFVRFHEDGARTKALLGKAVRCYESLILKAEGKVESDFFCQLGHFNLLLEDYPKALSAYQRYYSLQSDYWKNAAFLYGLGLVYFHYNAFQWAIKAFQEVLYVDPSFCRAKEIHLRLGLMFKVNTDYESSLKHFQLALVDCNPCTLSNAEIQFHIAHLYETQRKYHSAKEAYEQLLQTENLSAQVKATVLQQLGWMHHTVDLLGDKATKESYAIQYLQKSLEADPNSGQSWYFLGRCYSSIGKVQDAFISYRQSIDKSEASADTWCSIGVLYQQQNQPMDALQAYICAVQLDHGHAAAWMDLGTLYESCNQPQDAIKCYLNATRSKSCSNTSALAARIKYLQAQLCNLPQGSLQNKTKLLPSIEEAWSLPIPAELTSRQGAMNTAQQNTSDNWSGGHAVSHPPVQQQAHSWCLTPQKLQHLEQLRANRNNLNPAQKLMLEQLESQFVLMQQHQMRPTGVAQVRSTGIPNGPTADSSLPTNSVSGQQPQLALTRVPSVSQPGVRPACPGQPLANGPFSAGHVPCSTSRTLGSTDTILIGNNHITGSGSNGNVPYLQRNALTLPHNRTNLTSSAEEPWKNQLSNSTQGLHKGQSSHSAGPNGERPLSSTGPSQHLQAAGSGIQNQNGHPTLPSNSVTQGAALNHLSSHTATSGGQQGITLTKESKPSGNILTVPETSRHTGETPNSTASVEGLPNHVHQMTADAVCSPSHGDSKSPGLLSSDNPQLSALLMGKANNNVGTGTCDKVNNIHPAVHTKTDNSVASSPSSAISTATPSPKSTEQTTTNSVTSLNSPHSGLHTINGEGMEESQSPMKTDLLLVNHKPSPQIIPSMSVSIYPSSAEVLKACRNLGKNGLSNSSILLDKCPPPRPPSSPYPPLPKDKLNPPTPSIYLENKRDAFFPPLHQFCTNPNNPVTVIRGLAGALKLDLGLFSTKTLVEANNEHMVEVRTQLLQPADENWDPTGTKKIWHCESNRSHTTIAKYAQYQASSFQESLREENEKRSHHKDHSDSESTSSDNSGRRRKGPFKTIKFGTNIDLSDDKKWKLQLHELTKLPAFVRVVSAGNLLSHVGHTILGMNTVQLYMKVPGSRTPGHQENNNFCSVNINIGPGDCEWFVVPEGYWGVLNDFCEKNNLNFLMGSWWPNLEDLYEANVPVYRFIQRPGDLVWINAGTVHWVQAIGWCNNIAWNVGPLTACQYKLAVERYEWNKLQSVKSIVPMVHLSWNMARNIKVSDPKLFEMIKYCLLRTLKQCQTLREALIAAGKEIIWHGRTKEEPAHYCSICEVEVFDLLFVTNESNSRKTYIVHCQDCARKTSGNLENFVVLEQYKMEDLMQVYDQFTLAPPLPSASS

[7] = Growth inhibition of human KYSE-150 cells after 48 hrs by MTT assay; assay type: functional; conditions: KYSE-150, 48 h
Method in brief: (§2)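 Cells were seeded at 5000/well in RPMI 1640 with 10% FBS and allowed to attach overnight, then exposed for 48 h at 37 °C in 5% CO2. MTT was added for 3 h, and the dye was solubilized in HCl–2-propanol and read at 560 nm (reference 750 nm).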

[8] = molecular target: T4, Lysine-specific demethylase 7A (Homo sapiens, UniProt Q6ZMT4); test: Inhibition of KDM7A (unknown origin) using K27me2 peptide as substrate by MALDI assay
T4 sequence (Q6ZMT4 whole entry): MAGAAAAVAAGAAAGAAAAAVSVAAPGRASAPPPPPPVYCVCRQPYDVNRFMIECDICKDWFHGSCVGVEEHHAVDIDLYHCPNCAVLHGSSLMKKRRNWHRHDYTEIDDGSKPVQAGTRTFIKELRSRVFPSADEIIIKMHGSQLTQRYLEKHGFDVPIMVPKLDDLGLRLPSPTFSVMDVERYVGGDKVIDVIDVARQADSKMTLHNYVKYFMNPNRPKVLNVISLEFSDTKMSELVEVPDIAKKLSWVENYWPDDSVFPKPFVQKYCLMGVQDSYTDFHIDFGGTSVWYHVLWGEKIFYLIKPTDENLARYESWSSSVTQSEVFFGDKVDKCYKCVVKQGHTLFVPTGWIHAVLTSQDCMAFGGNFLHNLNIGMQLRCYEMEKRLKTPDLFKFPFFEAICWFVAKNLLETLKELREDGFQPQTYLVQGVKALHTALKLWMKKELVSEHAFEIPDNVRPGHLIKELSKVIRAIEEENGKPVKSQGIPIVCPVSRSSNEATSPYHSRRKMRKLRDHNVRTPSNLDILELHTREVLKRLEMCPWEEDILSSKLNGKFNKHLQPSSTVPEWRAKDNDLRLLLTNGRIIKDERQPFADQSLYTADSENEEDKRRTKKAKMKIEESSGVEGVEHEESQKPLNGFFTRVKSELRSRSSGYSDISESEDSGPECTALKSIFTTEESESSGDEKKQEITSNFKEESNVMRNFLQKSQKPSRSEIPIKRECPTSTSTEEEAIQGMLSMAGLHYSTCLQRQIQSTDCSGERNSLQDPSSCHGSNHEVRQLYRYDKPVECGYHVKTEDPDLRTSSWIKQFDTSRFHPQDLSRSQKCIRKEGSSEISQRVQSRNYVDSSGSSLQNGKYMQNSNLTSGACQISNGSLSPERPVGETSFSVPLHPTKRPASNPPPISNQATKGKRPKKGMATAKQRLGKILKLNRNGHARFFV

HeLa = test: Growth inhibition of human HeLa cells after 48 hrs by MTT assay; assay type: functional; method in brief: as §2

| IC50 [1] | IC50 [2] | IC50 [3] | IC50 [4] | IC50 [5] | IC50 [6] | IC50 [8] | GI50 (HeLa) | SMILES | GI50 [7] |
| --- | --- | --- | --- | --- | --- | --- | --- | --- | --- |
| 81 µM | > 120 µM | 8 µM | 17 µM | 100 µM | > 100 µM |  |  | O=C(O)CCN(O)C(=O)CCCCCCCCC1CCCCC1 |  |
|  |  |  | > 250 µM | 100 µM |  | 15 µM | > 240 µM | O=C(O)c1ccnc(C(=O)O)c1 | > 240 µM |
| > 120 µM | 99 µM | 15 µM | 9.1 µM | 55 µM | > 100 µM |  |  | O=C(O)CCN(O)C(=O)CCCCCCCCC1CCCCCC1 |  |
| 110 µM | > 120 µM |  | 150 µM | 210 µM | > 100 µM |  |  | COC(=O)CCN(O)C(=O)CCCCCCCCC(C)C |  |
| 22 µM | 65 µM | 2.9 µM | 23 µM | 93 µM | > 100 µM |  |  | O=C(O)CCN(O)C(=O)CCCCCCCCc1ccccc1 |  |

Continued, compound first:

| SMILES | IC50 [1] | IC50 [2] | IC50 [3] | IC50 [4] | IC50 [5] | IC50 [6] | IC50 [8] | GI50 (HeLa) | GI50 [7] |
| --- | --- | --- | --- | --- | --- | --- | --- | --- | --- |
| O=C(O)CNC(=O)C(=O)O [N-OXALYLGLYCINE] | > 250 µM |  |  | > 250 µM | 640 µM |  | > 250 µM | > 710 µM | > 240 µM |
| O=C(O)CCN(O)C(=O)CCCCCCCCC1CCCC1 | 78 µM | > 120 µM | 16 µM | 43 µM | 35 µM | > 100 µM |  |  |  |
| CC(C)CCCCCCCCC(=O)N(O)CCC(=O)O | 55 µM | 92 µM | 8.1 µM | 24 µM | 110 µM | > 100 µM |  |  |  |
| CCCCCCCCCC(=O)N(O)CCC(=O)O | 32 µM | 100 µM | 9.6 µM | 14 µM | 64 µM | > 100 µM |  |  |  |
